Experimental data: ChEMBL document CHEMBL2331224 (J Med Chem, 2013)
The source made the active and inactive calls. The calls are words filed in the database; no cut-off is given here.

Key:
Mus musculus [1] = assay: Antidiabetic activity in KKAy mouse assessed as reduction in water intake on day 3 to 12 at 10 mg/kg/day, po for 14 days relative to control; type: functional, organism-based
In short: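 Male KK-A^y mice, housed singly after 6 weeks' acclimation and grouped by blood glucose. Oral 10 mg/kg/day or vehicle (1% ethanol/0.5% CMC in water, 10 mL/kg) for 14 days. Body weight, food and water intake were followed. Fed blood glucose was taken from the tail vein by the glucose oxidase method. n = 4−5, ANOVA.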

[2] = molecular target: T1, Retinoic acid receptor RXR-alpha (Homo sapiens) (UniProt P19793); assay: Transactivation of RXRalpha (unknown origin) expressed in COS1 cells at 1 uM after 18 hrs by luciferase reporter gene assay relative to bexarotene; type: cell-based; conditions: COS-1
T1 sequence (whole entry): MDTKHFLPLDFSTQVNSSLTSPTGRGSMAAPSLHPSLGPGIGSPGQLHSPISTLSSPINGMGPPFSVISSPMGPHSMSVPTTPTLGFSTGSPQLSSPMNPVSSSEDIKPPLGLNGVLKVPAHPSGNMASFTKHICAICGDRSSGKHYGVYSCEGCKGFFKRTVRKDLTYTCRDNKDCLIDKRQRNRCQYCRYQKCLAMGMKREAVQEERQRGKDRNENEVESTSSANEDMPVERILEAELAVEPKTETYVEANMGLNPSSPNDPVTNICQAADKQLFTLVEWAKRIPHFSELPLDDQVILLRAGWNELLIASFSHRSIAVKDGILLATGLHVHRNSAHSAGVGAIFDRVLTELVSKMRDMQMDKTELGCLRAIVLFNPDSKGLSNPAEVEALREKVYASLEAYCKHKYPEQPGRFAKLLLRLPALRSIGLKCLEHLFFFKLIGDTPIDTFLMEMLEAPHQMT
In short: (§1)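 COS-1 cells in DMEM with 10% FBS at 37 °C, 5% CO2, transfected with RXRα, an RXR-response-element luciferase reporter and a SEAP background vector. Cells were seeded at about 2.0 × 10⁴ per well with compound (DMSO below 1%) for 18 h. Luciferase was normalized to SEAP and expressed relative to 1 μM reference RXR full agonist as 100%. EC50 came from full dose-response curves. Triplicates, at least three experiments.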

Mus musculus [3] = assay: Toxicity against KKAy mouse assessed as blood urea nitrogen level at 10 mg/kg/day, po for 14 days (reference value: 21.9 +/- 1.1 mg/dL); type: organism-based; set-up: route oral; conditions: in vivo, 336 h
[4] = molecular target: T1, Retinoic acid receptor RXR-alpha (Homo sapiens); assay: Partial agonist activity at human RXRalpha by luciferase reporter gene assay
In short: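 COS-1 cells transfected with RXRα, luciferase reporter under RXR response element, and SEAP control; cells seeded ~2.0 × 10⁴/well with compound (DMSO below 1%), 18 h at 37 °C, 5% CO₂. Luciferase normalized to SEAP, expressed relative to 1 μM LGD1069 as 100%; EC₅₀ from full dose-response curves; triplicate, three experiments.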

[5] = molecular target: T1, Retinoic acid receptor RXR-alpha (Homo sapiens); assay: Partial agonist activity at RXRalpha (unknown origin) expressed in COS1 cells after 18 hrs by luciferase reporter gene assay relative to bexarotene; type: cell-based; conditions: COS-1; in short: as §1
[6] = molecular target: T2, Retinoic acid receptor RXR-beta (Homo sapiens) (UniProt P28702); assay: Partial agonist activity at RXRbeta (unknown origin) by luciferase reporter gene assay relative to LGD1069
T2 sequence (whole entry): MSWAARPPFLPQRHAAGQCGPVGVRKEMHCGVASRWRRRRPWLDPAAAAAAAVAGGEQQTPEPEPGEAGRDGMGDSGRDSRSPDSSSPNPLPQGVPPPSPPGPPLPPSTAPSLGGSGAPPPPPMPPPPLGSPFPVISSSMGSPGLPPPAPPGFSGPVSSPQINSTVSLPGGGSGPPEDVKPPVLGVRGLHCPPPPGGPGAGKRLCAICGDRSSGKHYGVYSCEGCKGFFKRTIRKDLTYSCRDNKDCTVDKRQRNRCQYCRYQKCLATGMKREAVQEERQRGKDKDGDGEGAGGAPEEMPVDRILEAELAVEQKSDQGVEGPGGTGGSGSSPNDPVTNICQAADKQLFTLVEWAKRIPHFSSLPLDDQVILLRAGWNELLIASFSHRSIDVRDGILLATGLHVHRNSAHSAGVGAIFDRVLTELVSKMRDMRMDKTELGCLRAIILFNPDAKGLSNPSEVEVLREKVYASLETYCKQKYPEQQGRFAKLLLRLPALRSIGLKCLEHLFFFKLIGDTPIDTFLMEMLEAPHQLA

Mus musculus [7] = assay: Toxicity against KKAy mouse assessed as plasma ALP level at 10 mg/kg/day, po for 14 days (reference value: 358.2 +/- 43.1 IU); type: organism-based; set-up: route oral; conditions: in vivo, 336 h
Rattus norvegicus = assay: Toxicity in Sprague-Dawley rat assessed as enlargement of spleen at 30 mg/kg, po for 28 days; type: organism-based; set-up: dose 30 mg/kg, route oral; conditions: in vivo, 672 h
In short: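 Male and female SD rats, four weeks old on arrival, two per cage. Oral 30 mg/kg/day or vehicle (1% ethanol/0.5% CMC in water, 5 mL/kg) for 28 days, body weight recorded daily. After overnight fasting and isoflurane anaesthesia, liver, brain, kidney, spleen and testis were weighed, and serum was collected (2000g, 10 min, 4 °C) for blood chemistry.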

Mus musculus [8] = assay: Toxicity against KKAy mouse assessed as plasma AST level at 10 mg/kg/day, po for 14 days (reference value: 49.6 +/- 2.3 IU); type: organism-based; set-up: route oral; conditions: in vivo, 336 h
[9] = molecular target: T3, Retinoic acid receptor RXR-gamma (Homo sapiens) (UniProt P48443); assay: Partial agonist activity at RXRgamma (unknown origin) by luciferase reporter gene assay relative to LGD1069
T3 sequence (whole entry): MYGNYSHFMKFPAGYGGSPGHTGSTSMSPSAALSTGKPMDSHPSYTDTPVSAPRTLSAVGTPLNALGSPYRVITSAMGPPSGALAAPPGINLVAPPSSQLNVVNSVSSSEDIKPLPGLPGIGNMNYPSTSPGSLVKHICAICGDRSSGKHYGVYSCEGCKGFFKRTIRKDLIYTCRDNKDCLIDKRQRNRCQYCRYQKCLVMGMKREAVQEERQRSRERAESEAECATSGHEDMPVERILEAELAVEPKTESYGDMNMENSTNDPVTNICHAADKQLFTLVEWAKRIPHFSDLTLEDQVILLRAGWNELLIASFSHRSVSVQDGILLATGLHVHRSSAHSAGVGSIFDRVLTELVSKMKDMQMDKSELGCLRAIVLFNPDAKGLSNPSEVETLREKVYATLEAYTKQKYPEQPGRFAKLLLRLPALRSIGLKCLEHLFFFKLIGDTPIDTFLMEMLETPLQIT

Mus musculus [10] = assay: Toxicity in ICR mouse assessed as change in renal function parameters at 30 mg/kg/day, po for 7 days; type: organism-based; set-up: route oral; conditions: in vivo, 168 h
In short: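 Male ICR mice, 6−7 weeks old, four per cage, grouped by body weight. Oral 30 mg/kg or vehicle (1% ethanol/0.5% CMC in water, 10 mL/kg) once daily for 7 days, body weight recorded daily. After overnight fasting, mice were weighed under ether, and liver was removed and weighed. Serum was analysed on a dry-chemistry analyser for TG, TCHO, ALP, CRE, BUN and other markers. n = 7−23, ANOVA.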

- Efficacy [2]: 65%
- Activity [4]: Active
- Emax [5]: 67%
- Activity [6]: Active
- Activity [9]: Active
SMILES: Cc1cc2c(cc1-n1c(C(F)(F)F)nc3cc(C(=O)O)ccc31)C(C)(C)CCC2(C)C
- Activity (Mus musculus [1]): Active
- Activity (Mus musculus [3]): 22.5 mg/dL
- Activity (Mus musculus [7]): 554 IU
- Activity (Rattus norvegicus): Toxic
- Activity (Mus musculus [8]): 42.3 IU
- Activity (Mus musculus [10]): Non-toxic
